Measured values gathered from unrelated publications.
Target: Serine/threonine-protein kinase 32B (STK32B, Homo sapiens, UniProt Q9NY57)

Nc1ncnc2occ(-c3ccc(NC(=O)Nc4cc(C(F)(F)F)ccc4F)cc3)c12 — remaining signal (cell-free assay; 20 µM): 0.9%
COc1ccc2c(c1)O[C@@H](c1ccc(OC)c(OC)c1)C[C@H]2NC(=O)C1(c2ccc3c(c2)OC(F)(F)O3)CC1 — remaining binding (cell-free assay, competition with immobilised ligand; 1 µM): 100%
O=C(Nc1cnn(-c2csc(C(=O)NC3COC3)c2)c1)Nc1ccccc1Cl — remaining activity (enzyme activity, inhibitor; 5 µM): 122%
CN1CC(Oc2cnc(C#N)cc2-c2ccn3nc(NC(=O)C4CC4)cc3c2)C1 — inhibition (enzyme activity, inhibitor; 1 µM): -2%
Cc1ccc(C(=O)Nc2ccc(CN3CCN(C)CC3)c(C(F)(F)F)c2)cc1C#Cc1cnc2cccnn12 — remaining signal (cell-free assay; 23.5 nM): 98%
CS(=O)(=O)c1cc(C2(NC(=O)c3cncc4c3cnn4-c3ccc(F)cc3)CC2)ccn1 — remaining binding (cell-free assay, competition with immobilised ligand; 1 µM): 100%
Cc1sc(C(=O)NC2COC2)cc1-n1cc(NC(=O)Nc2c(F)cccc2Cl)cn1 — remaining activity (enzyme activity, inhibitor; 10 µM): 89.8%
CC(C)(O)[C@H]1CC[C@H](Nc2ccc3ncc(-c4cccc(C(F)(F)F)c4)n3n2)CC1 — remaining activity (enzyme activity, inhibitor; 1 µM): 96.8%
COc1cc(Cl)c(C(=O)N[C@@H](CN[C@H]2CC[C@@H](N)CC2)Cc2ccc(C#N)cc2)cc1-c1ccc(CN[C@H](C)c2ccc(C)cc2)o1 — remaining activity (enzyme activity, inhibitor; 1 µM): 102%
